WT yeast gro inh – growth inhibition of WT yeast, mitochondrial fusion screen; mitochondrial fusion phenotypic screen, WT strain; inhibition, % at 10 µM; 190,000 compounds, 2.1% hits; AID 1362; in the data active = inhibition above about 58%; tested in S. cerevisiae
ABCB1 inh – inhibitors of human ABCB1 transporter, ABCG2 counter-screen | inhibition, % at 6.6 µM | CCRF-Adr cells, JC-1 efflux, flow cytometry | AID 1326 | 190,000 compounds, 0.067% hits | P08183; in the data active = inhibition above about 40%;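 note: higher value means more JC-1 retained so stronger ABCB1 efflux block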
ABCG2 block – human ABCG2 inhibition, ABCB1 as counter-screen. Q9UNQ0. IgMXP3 cells, JC-1 efflux, flow cytometry. inhibition, % at 6.6 µM. 190,000 compounds, 0.1% hits. AID 1325;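 active = inhibition above 80%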
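System: two drug-resistant human cell lines, ABCG2 and ABCB1; controls: nicardipine high and DMSO low controls; times: 10 min exposure at 25 °C with rotation, no wash; detection: flow cytometry of retained JC-1 fluorescence; read-out basis: percent efflux inhibition, scaled nicardipine 100% to DMSO 0%; doses: one concentration, 6.6 µM final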
MEKK3 PB1 HTS – MEKK3-MEK5 PB1 interaction, increase or decrease. Q99759. AID 1529. 290,000 compounds, 1.4% hits. bead-based flow cytometry, Alexa488-MEK5 binding to MEKK3; actives lie on both sides; 0 = blocked by unlabeled MEK5, 100 = vehicle. binding response (% of control), % at 10 µM;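 active = binding response more than 3 SD above or below the average of its plate-row segment, actives on both sides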;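 note: Alexa488 bead fluorescence after subtracting the streptavidin-only scavenger bead signal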
Target sequence (Q99759 whole entry, looked up): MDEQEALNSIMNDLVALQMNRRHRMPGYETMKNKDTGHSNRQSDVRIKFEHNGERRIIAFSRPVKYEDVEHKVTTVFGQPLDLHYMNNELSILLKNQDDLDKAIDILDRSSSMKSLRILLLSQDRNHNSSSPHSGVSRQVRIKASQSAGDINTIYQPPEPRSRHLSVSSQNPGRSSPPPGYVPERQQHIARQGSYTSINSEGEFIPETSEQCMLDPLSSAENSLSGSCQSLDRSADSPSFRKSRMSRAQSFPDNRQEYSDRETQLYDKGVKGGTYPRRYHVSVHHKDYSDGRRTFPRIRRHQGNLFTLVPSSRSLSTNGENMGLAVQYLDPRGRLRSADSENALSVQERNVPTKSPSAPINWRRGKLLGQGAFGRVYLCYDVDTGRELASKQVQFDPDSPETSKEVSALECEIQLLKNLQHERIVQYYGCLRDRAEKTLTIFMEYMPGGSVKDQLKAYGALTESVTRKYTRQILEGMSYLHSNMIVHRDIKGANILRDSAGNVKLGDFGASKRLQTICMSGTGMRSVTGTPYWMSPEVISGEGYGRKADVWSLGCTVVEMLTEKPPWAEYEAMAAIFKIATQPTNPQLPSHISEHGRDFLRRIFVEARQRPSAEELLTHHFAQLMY
MEKK2wt PB1 HTS – raises or lowers MEK5 binding to wildtype human MEKK2 PB1 domain; Q9Y2U5; bead flow cytometry, Alexa488-MEK5 binding to MEKK2 WT; actives lie on both sides; binding response (% of control), % at 10 µM; 290,000 compounds, 1.1% hits; AID 1531; in the data active = binding response below about 67% or above about 130%
MEKK2 mut-MEK5 – signal of MEK5 binding to mutant human MEKK2 PB1 domain; bead flow cytometry, Alexa488-MEK5 binding to MEKK2 mutant; percent response, % at 10 µM; 290,000 compounds, 0.35% hits; in the data active = percent response above about 24%, passing the limit was not always enough
MEKK2wt confirm – raises or lowers MEK5 binding to wildtype human MEKK2, retest; 5,900 compounds, 2.4% hits; bead flow cytometry, Alexa488-MEK5 binding to MEKK2 WT; actives lie on both sides; shares compounds with MEKK3 PB1 HTS; AID 1892; binding response (% of control), % at 10 µM; in the data active = binding response below about 16% or above about 210%; inactive = in between
MEKK2mut confirm – signal of MEK5 binding to mutant human MEKK2, retest; shares compounds with MEKK3 PB1 HTS; bead flow cytometry, Alexa488-MEK5 binding to MEKK2 mutant; percent response, % at 10 µM; 5,900 compounds, 2% hits; in the data active = percent response mostly above about 71%, no sharp cut-off; inactive = mostly below about 38%;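 note: higher means compound restores mutant binding toward wildtype level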
MEKK3-MEK5 inh – MEKK3-MEK5 PB1 inhibition, single concentration confirmation; shares compounds with MEKK3 PB1 HTS; bead flow cytometry, Alexa488-MEK5 binding to MEKK3; active compounds read low; binding response (% of control), % at 10 µM; 5,900 compounds, 1.8% hits; AID 1894;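 active = binding response below 72% of control, or above a set upper limit, though filed actives all read lower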;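 note: lower values mean stronger disruption of MEK5 binding to MEKK3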
Large screens that a line does not name were inactive (follow-up assays come after a bar, where shown); [ ] = dose if it differs, or a comment. Only some compounds are listed: those with a hit (about 3.5% of all), similar ones and a draw of the others.

COc1ccc(Nc2nc(N)nc(CSC(=S)N3CCCCC3C)n2)cc1 (stereo not drawn)	none (no result: WT yeast gro inh, ABCB1 inh, ABCG2 block)
COc1ccc(/C=C2\CCCC3C2=NN(C(=O)CSc2ncn[nH]2)C3c2ccc(OC)cc2)cc1 (stereo not drawn)	none
COc1cc(O)c(C(CCN2CCOCC2)c2cc(OC)c(OC)c(OC)c2)c(OC)c1 (stereo not drawn)	MEKK2wt PB1 HTS 142.0 (no result: WT yeast gro inh, ABCB1 inh, ABCG2 block) | MEKK2wt confirm inactive | MEKK2mut confirm inactive | MEKK3-MEK5 inh inactive
COc1cccc(C2=CC(c3cccc(OC)c3OC)n3nnnc3N2)c1 (stereo not drawn)	MEKK3 PB1 HTS 80[inhibitor] | MEKK2wt confirm inactive | MEKK2mut confirm inactive | MEKK3-MEK5 inh inactive
CCCCOC(=O)c1ccc(NC(=S)NC(=O)c2ccco2)cc1	none (no result: WT yeast gro inh, ABCB1 inh, ABCG2 block)
N#C/C(=C/c1ccc(-c2ccc(S(N)(=O)=O)cc2)o1)c1nc2ccccc2s1	MEKK3 PB1 HTS 63[inhibitor], MEKK2wt PB1 HTS 28[inhibitor] | MEKK2wt confirm inactive | MEKK2mut confirm inactive | MEKK3-MEK5 inh inactive
COc1ccc(C2c3c(ncn(CCN4CCOCC4)c3=N)Oc3ccc4ccccc4c32)cc1OC (stereo not drawn)	MEKK2wt PB1 HTS 163 | MEKK2wt confirm inactive | MEKK2mut confirm inactive | MEKK3-MEK5 inh inactive
COc1ccc2cnnc(SCC(=O)Nc3ccc(C(=O)O)cc3)c2c1OC	MEKK3 PB1 HTS 143 | MEKK2wt confirm inactive | MEKK2mut confirm inactive | MEKK3-MEK5 inh inactive
Cc1ccc2cc(NC(=O)c3ccccc3C)ccc2n1	none (no result: WT yeast gro inh, ABCB1 inh, ABCG2 block)
O=C(NCCC1=CCCCC1)C(=O)c1c[nH]c2ccccc12	MEKK3 PB1 HTS 133 | MEKK2wt confirm inactive | MEKK2mut confirm inactive | MEKK3-MEK5 inh inactive
Cc1cc2nnc(SCC(=O)Nc3cc(S(=O)(=O)N4CCOCC4)ccc3Cl)n2c2ccccc12	none
COc1ccnc(Oc2ccccc2)c1C(=O)N/C=N/OCc1ccccc1	MEKK3 PB1 HTS 67[inhibitor] | MEKK2wt confirm inactive | MEKK2mut confirm inactive | MEKK3-MEK5 inh inactive
O=C(NCc1ccc(F)cc1)C1Cc2ccccc2CN1C(=O)c1ccco1 (stereo not drawn)	MEKK3 PB1 HTS 69[inhibitor] | MEKK2wt confirm inactive | MEKK2mut confirm inactive | MEKK3-MEK5 inh inactive
O=C(NNC(=S)NC1CCCCC1)c1ccccc1Br	none (no result: WT yeast gro inh, ABCB1 inh, ABCG2 block)
COc1ccc(OC)c(/C(O)=C/C(=O)C(=O)Nc2cc(C)cc(C)c2)c1	MEKK3 PB1 HTS 126 | MEKK2wt confirm inactive | MEKK2mut confirm inactive | MEKK3-MEK5 inh inactive
CC(=O)NCCC(=O)Nc1cc(S(=O)(=O)N2CCCCC2)ccc1Oc1ccccc1	none (no result: WT yeast gro inh, ABCB1 inh, ABCG2 block)
Cc1c(CCOC(=O)CC23CC4CC(CC(C)(C4)C2)C3)sc[n+]1CC(=O)c1ccccc1	MEKK2wt PB1 HTS 153 | MEKK2wt confirm inactive | MEKK2mut confirm inactive | MEKK3-MEK5 inh inactive
CC1CCc2sc(C(=O)N=Nc3c(O)[nH]c4ccccc34)cc2C1 (stereo not drawn)	MEKK3 PB1 HTS 130 | MEKK2wt confirm inactive | MEKK2mut confirm inactive | MEKK3-MEK5 inh inactive
COc1ccc(-c2ccnc(SCC(=O)N3CCN(c4ccccc4)CC3)n2)cc1	MEKK3 PB1 HTS 137 (no result: WT yeast gro inh, ABCB1 inh, ABCG2 block) | MEKK2wt confirm inactive | MEKK2mut confirm inactive | MEKK3-MEK5 inh inactive
CN1CCN(C2=Cc3ccccc3Sc3cc(F)c(F)cc32)CC1	none
COc1ccc(-n2cccc2C=O)cc1	none
C(=C\c1nc(N2CCCCCC2)c2ccccc2n1)/c1ccccc1	MEKK2wt PB1 HTS 144 | MEKK2wt confirm inactive | MEKK2mut confirm inactive | MEKK3-MEK5 inh inactive
CCOC(=O)C(CC)(CC)/C(C)=N/NC(=O)CC#N	none
COc1ccc(C2c3ccc4ccccc4c3Oc3ncn(Cc4ccco4)c(=N)c32)cc1OC (stereo not drawn)	MEKK2wt PB1 HTS 161 | MEKK2wt confirm inactive | MEKK2mut confirm inactive | MEKK3-MEK5 inh inactive

From PubChem
